Measurements: paper PMC5495021 (Leukemia & lymphoma, 2015)
“Also recorded” adds a separate entry of the source. Read-outs that look alike come from different tables or passages of the source.

Assays:
[1] = Plasma pharmacokinetics of SAR103168 in phase I patients; format: in vivo, human
[2] = human, in vivo
[3] = tested on: epidermal growth factor receptor (EGFR); conditions: preclinical; cited from earlier work
Protein binding = format: in vitro ADME, human; conditions: no saturation over a clinically relevant concentration range
[4] = tested on: refractory/relapsed acute leukemias or high-risk myelodysplastic syndromes; assay: Anti-leukemic efficacy; format: in vivo, human
Procedure, shortened: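 Adults with refractory/relapsed acute leukemia, accelerated/blast-phase CML, or high-risk MDS received IV infusion daily for 5 days per course, starting at 1.2 mg/m2/day with dose escalation. Response was graded by IWG criteria (acute leukemia/MDS) or European LeukemiaNet definitions (CML). Marrow aspirate/biopsy at baseline, course 2 Day 11–14, every 2 courses, and end of study. Descriptive statistics.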

[5] = tested on: vascular endothelial growth factor receptor type 2 (VEGFR2); conditions: preclinical; cited from earlier work
[6] = tested on: vascular endothelial growth factor receptor type 1 (VEGFR1); conditions: preclinical; cited from earlier work
human AML leukemic cells = conditions: animals implanted with human AML leukemic cells; cited from earlier work
[7] = tested on: acute and chronic myeloid leukemic cells; conditions: inhibition of proliferation and induction of apoptosis; cited from earlier work
[8] = tested on: leukemic progenitor cells from 29 patients with AML; conditions: including poor-prognosis chromosome abnormalities; cited from earlier work
BCR-Abl kinase = conditions: preclinical; cited from earlier work
xenograft models = conditions: cited from earlier work
[9] = cited from earlier work
[10] = tested on: platelet-derived growth factor receptor (PDGFR); conditions: preclinical; cited from earlier work
Tie2 = conditions: preclinical; cited from earlier work
[11] = tested on: fibroblast growth factor receptor (FGFR); conditions: preclinical; cited from earlier work
Src kinase family = conditions: preclinical; cited from earlier work
CYP2D6 = CYP2D6 (Homo sapiens, UniProt P10635); assay: Contribution of CYP enzymes to metabolism; format: in vitro ADME
[12] = Safety / adverse events and DLT in phase I dose escalation study
[13] = preclinical toxicology studies; cited from earlier work
[14] = mice at active doses (16.7 mg/kg IV or 2 × 40 mg/kg PO)

Sequence of CYP2D6 (P10635 whole entry): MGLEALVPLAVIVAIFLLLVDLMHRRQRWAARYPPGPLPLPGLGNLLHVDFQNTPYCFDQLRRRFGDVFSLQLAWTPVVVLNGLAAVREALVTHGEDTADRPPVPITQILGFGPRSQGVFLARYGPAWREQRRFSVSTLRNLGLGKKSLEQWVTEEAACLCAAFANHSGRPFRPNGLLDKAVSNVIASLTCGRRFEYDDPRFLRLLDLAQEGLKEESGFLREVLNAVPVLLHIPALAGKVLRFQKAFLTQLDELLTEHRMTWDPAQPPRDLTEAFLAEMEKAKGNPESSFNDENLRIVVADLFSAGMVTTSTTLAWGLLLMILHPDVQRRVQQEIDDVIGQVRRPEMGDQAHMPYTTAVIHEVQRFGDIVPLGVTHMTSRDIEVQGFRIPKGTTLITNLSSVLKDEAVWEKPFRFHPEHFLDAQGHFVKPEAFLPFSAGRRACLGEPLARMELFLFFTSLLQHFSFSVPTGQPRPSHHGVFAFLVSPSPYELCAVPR

CC(C)(C)NC(=O)Nc1nc2nc(Nc3ccc4nsnc4c3)ncc2cc1-c1c(Cl)cccc1Cl [SAR103168, 1-[2-(2,1,3-benzothiadiazol-5-ylamino)-6-(2,6-dicholophenyl)-pyridol[2,3-d]pyrimidin-7-yl]-3′-tert-butylurea]
time by which mean plasma concentrations were below the limit of detection ([1]; all dose groups): ≤ 24 h | tlast ([1]; generally, over the dose range 1.2 to 14.4 mg/m2): ≤ 7 h | accumulation in exposures (Cmax or AUClast) upon multiple daily dosings ([1]; human, in vivo): limited accumulation | patient exposure (AUC) ([1]; human, in vivo, 14.4 mg/m2): ~ 1000 ng/h/mL | patient exposure (Cmax) ([1]; human, in vivo, 14.4 mg/m2): ~ 500 ng/mL | maximum tolerated dose (MTD) [2]: prior to reaching the MTD | activity against EGFR [3]: Nanomolar activity | Human protein binding (Protein binding): > 99.3% | transient decrease in peripheral blasts ([4]; efficacy population): One patient | clinical benefit ([4]; within the tested dose range): did not demonstrate a clear clinical benefit | activity against VEGFR2 [5]: Nanomolar activity | activity against VEGFR1 [6]: Nanomolar activity | effect of administration on tumors (human AML leukemic cells): tumor regression | IC50 of anti-leukemic effects [7]: nanomolar | AML patient samples sensitive to the agent [8]: over 85% | activity against the BCR-Abl kinase (BCR-Abl kinase): Nanomolar activity | active dose in various tumor models (xenograft models; IV, in mice): 16.7 mg/kg | putative, partially active dose level (xenograft models; based on the preclinical data, human-equivalent of 10 mg/kg in mouse): ~ 30 mg/m^2 | putative, partially active dose level (xenograft models; in mouse, preclinical data): 10 mg/kg | AUCs achieved in animal models [9, 14]: ≥ 16000 ng/h/mL | Cmax achieved in animal models [9, 14]: ≥ 3600 ng/mL | exposures (AUCs) which demonstrated in vivo activity in xenograft models ([9]; xenograft models): 16000 ng/h/mL | activity against PDGFR [10]: Nanomolar activity | activity against Tie2 (Tie2): Nanomolar activity | activity against FGFR [11]: Nanomolar activity | activity against the Src kinase family (Src kinase family): Nanomolar activity | contribution of CYP2D6 to the compound's metabolism (CYP2D6): ~ 20% | discontinuation of study treatment due to adverse events ([12]; 29 treated patients): 10.3% | SAE Preferred Term ([12]; planned dose level 1.2 mg/m^2, Relationship to Study Drug: No): Multi-organ failure; also recorded: Bacteremia; also recorded: Pneumonia fungal; also recorded: Febrile neutropenia | SAE Preferred Term ([12]; planned dose level 1.2 mg/m^2, Relationship to Study Drug: Yes): Echocardiogram abnormal | SAE Preferred Term ([12]; planned dose level 1.7 mg/m^2, Relationship to Study Drug: No): Deep vein thrombosis; also recorded: Febrile neutropenia; also recorded: Staphylococcal sepsis; also recorded: Disease progression; also recorded: Pulmonary embolism | SAE Preferred Term ([12]; planned dose level 2.4 mg/m^2, Relationship to Study Drug: No): Perirectal abscess; also recorded: Febrile neutropenia; also recorded: Anemia; also recorded: Disease progression; also recorded: Septic shock | SAE Preferred Term ([12]; planned dose level 4.8 mg/m^2, Relationship to Study Drug: No): Bone pain; also recorded: Febrile neutropenia; also recorded: Disease progression | SAE Preferred Term ([12]; planned dose level 9.6 mg/m^2, Relationship to Study Drug: No): Pneumonia; also recorded: Bacteremia; also recorded: Asthenia | SAE Preferred Term ([12]; planned dose level 14.4 mg/m^2, Relationship to Study Drug: No): Disease progression; also recorded: Sinusitis fungal; also recorded: Sepsis | toxicity profile [13]: favorable toxicity profile
